# Published values collected from several papers.
# Each line is one published result; the experiments were not run side by side.
# Target: Epithelial discoidin domain-containing receptor 1 (DDR1, Homo sapiens, UniProt Q08345)
Compound,read-out,technique,concentration,remaining binding
FC(F)(F)Oc1cccc(-c2cnc3ccc(-c4ccncc4)nn23)c1,cell-free assay,competition with immobilised ligand,5 µM,48%
CN(C)c1nccc(-c2cnn3ncccc23)n1,binding,,1 µM,100%
CC(=O)c1c(NS(C)(=O)=O)c2cc(-c3ccc(Cl)cc3)c(-c3ccc(Cl)cc3Cl)nc2n(C)c1=O,cell-free assay,competition with immobilised ligand,1 µM,100%
Cc1cnn2ncc(-c3ccnc(N(C)C)n3)c2c1,binding,,1 µM,100%
C[C@@H](c1ccc(-n2cnc3c(N)ncnc32)cc1)N1CCc2nn(C)c(Cc3ccccc3)c2C1=O,binding,competition with immobilised ligand,0.1 µM,8.9%
CC(=O)Nc1c(C(C)=O)c(=O)n(C)c2nc(-c3ccc(Cl)cc3Cl)c(-c3ccc(Cl)cc3)cc12,cell-free assay,competition with immobilised ligand,1 µM,100%
CNC(=O)[C@@H]1CC[C@@H](n2c(-c3ccc4cnccc4c3)nc3ccc(C(=O)NCc4cccc(C(N)=O)c4)cc32)C1,binding,competition with immobilised ligand,1 µM,100%
CNC(=O)c1ccc(Nc2ncc(C(F)(F)F)c(NCc3nccnc3N(C)S(C)(=O)=O)n2)cc1,cell-free assay,competition with immobilised ligand,0.1 µM,100%
CN(CCCC(F)(F)F)c1nccc(-c2cnn3ncccc23)n1,binding,,1 µM,100%
O=C(Nc1c[nH]nc1C(=O)NC1CCNCC1)c1cc(F)cc(F)c1,binding,competition with immobilised ligand,1 µM,100%
N[C@H]1CCN(c2nccc(-c3cnn4ncccc34)n2)C1,binding,,1 µM,100%
Cc1cnc(Nc2ccc(C(=O)N3CCC(N4CCCC4)CC3)cc2)nc1-c1cc2ccccc2s1,binding,competition with immobilised ligand,1 µM,0.1%
CS(=O)(=O)c1cc(C2(NC(=O)c3cncc4c3cnn4-c3ccc(F)cc3)CC2)ccn1,cell-free assay,competition with immobilised ligand,1 µM,100%
COc1ccnn2ncc(-c3ccnc(N(C)C)n3)c12,binding,,1 µM,100%
Nc1ncc2c(n1)-c1c([nH]c3ccc(C#CC4CC4)cc13)CCCC2,binding,competition with immobilised ligand,1 µM,100%
O=C(c1ccc(Nc2ncc(Cl)c(-c3ccc(Cl)s3)n2)cc1)N1CCC(N2CCCC2)CC1,binding,competition with immobilised ligand,1 µM,12%
COc1cnc(Nc2cccc(S(N)(=O)=O)c2)nc1N1CCN(c2ccccc2)CC1,binding,competition with immobilised ligand,1 µM,93%
FC(F)(F)c1ccc2c(c1)nc(-c1cccnc1)n2C1CC1,cell-free assay,competition with immobilised ligand,1 µM,100%
CC1CCCN1c1nccc(-c2cnn3ncccc23)n1 (stereo not drawn),binding,,1 µM,94%
O=C(c1ccc(Nc2ncc(Cl)c(-c3cc4ccccc4s3)n2)cc1)N1CCC(N2CCCC2)CC1,binding,competition with immobilised ligand,1 µM,0.4%
O=C(O)c1cc(-c2ccc(C3CCNCC3)cc2)c2ccc(-c3ccc(C(F)(F)F)cc3)cc2c1,cell-free assay,competition with immobilised ligand,1 µM,100%
